# Calls of active or inactive are those of the source.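 How the source made its calls: active means compound moving the glutamate curve by at least twofold either way, or glutamate peak under 75% or over 125%; inactive means the rest.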
# Target: Metabotropic glutamate receptor 4 (Rattus norvegicus) (UniProt P31423)
# Experiment: rat mGlu4 allosteric modulation, glutamate curve shift, profiling panel, selectivity assay for mGlu5 PAM project, thallium flux, HEK/GIRK cells (AID 588734)
# Conditions: glutamate CRC shift, at 10 µM; Emax: measured here: glutamate max response with compound
# How it was run: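 Material: HEK/GIRK cells stably expressing rat mGlu4 receptor | Reagent: Glutamate concentration-response curve as agonist stimulus | Dosing: Single test compound dose, 10 µM final | Schedule: Dye loading for 45 min at 37 °C | Signal: Thallium influx measured as slope of dye fluorescence | Control set: Compound-free glutamate curve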
# Metabotropic glutamate receptor 4 (Rattus norvegicus), sequence (P31423 whole entry, looked up): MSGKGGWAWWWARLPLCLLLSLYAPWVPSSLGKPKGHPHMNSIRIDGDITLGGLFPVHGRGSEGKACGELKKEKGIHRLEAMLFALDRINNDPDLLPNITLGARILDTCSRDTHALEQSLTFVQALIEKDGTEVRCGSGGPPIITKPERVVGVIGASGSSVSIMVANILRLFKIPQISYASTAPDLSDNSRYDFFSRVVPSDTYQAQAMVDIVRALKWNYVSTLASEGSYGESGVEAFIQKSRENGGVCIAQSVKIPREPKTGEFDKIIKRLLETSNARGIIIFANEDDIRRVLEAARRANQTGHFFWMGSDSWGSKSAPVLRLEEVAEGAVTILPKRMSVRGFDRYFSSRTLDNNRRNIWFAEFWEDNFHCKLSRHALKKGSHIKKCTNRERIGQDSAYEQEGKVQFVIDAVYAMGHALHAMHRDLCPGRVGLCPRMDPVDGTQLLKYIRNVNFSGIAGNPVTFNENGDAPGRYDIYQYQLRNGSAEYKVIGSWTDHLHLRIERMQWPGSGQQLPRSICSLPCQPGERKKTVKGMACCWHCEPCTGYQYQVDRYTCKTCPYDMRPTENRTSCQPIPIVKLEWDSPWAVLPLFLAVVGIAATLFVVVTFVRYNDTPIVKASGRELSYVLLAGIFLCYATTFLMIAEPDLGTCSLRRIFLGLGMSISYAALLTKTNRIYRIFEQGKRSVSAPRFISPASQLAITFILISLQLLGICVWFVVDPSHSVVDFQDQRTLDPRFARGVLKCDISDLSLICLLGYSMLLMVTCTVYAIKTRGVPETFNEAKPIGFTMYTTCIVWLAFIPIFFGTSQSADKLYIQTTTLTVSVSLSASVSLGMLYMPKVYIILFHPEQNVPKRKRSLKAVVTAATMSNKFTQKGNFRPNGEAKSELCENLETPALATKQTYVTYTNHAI
Structure (SMILES),Emax [%],fold shift
CC1(NC(=O)c2ccc(C#Cc3cccc(F)c3)cn2)COC1,93,1 (inactive)
C[C@@H](NC(=O)c1ccc(C#Cc2cccc(F)c2)cn1)C(C)(C)O,90,0.88 (inactive)

# Source: PubChem BioAssay AID588734 (Vanderbilt Specialized Chemistry Center, 2011)
